Assay outcomes (PubChem)
A selection: hits, their analogues and other compounds. The true share with any hit is near 2.2%.
DYRK1A inh – rat Dyrk1A kinase inhibitors, primary screen, biochemical, single point, plate reader. ADP-Glo luminescence, NFATc1 peptide. 310,000 compounds, 0.43% hits. inhibition, % at 12.5 µM; in the data active = inhibition above about 50%;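 note: plate controls were vehicle with enzyme for no effect and no enzyme for full effect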
dFosB activator – activators of delta FosB homodimer, primary screen, biochemical, fluorescence polarization, TAMRA-CDK5 oligo, single point; Protein FosB (Mus musculus), P13346; AID 493131, 2011; purified delta FosB; percent of positive-control signal above neutral wells; 340,000 compounds, 0.99% hits; activation, % at 25 µM;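 active = mean activation above about 17%, with every replicate also reaching it, limit read from the data, passing the limit was not always enough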
Target sequence (P13346 whole entry, looked up): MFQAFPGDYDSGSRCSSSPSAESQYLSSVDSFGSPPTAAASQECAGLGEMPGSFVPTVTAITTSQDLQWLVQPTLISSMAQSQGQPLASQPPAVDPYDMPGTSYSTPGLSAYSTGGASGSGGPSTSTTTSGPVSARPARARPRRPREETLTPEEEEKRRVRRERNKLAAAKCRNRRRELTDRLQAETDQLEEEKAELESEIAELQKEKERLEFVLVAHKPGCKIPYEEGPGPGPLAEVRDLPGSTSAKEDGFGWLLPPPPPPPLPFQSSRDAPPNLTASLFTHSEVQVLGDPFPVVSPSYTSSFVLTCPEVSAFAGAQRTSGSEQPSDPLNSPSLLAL
Rtt109 Vps75 – inhibitors of C. albicans Rtt109/Vps75 HAT, primary screen, biochemical, ThioGlo CoA-SH fluorescence, plate reader. inhibition, % at 34.9 µM. Histone acetyltransferase RTT109 (Candida albicans (strain SC5314 / ATCC MYA-2876)), …. AID 540336, 2011. purified Rtt109/Vps75, 4 h. 330,000 compounds, 0.16% hits;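 active = inhibition of at least 50% in every replicate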
Target sequence (Q5AAJ8 whole entry, looked up): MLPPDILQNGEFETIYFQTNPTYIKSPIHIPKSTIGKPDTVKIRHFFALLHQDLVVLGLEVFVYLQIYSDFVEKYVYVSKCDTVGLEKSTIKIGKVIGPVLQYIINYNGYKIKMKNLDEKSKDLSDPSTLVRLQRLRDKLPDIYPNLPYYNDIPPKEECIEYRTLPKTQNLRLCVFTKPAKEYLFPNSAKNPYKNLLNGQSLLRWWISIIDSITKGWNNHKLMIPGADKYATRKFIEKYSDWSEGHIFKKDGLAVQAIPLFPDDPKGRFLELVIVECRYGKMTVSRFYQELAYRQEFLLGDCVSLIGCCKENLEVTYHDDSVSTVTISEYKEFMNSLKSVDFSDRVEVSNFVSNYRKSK
CAL PDZ FP-1 – untagged CAL PDZ binding inhibitors, primary screen, biochemical, fluorescence polarization, HTS; purified CAL PDZ, TMR-peptide fluorescence polarization, 1 h; Golgi-associated PDZ and coiled-coil motif-containing protein (Homo sapiens), Q9HD26; AID 602252, 2012; 300,000 compounds, 0.92% hits; inhibition, % at 24.9 µM;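 active = mean inhibition of at least 30% with at least half of replicates also reaching 30%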;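 note: 0% = DMSO neutral control and 100% = excess unlabeled competitor peptide PRC23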
CDK5 p35 inh – inhibitors of human CDK5/p35 kinase, primary screen, biochemical, single concentration. Cyclin-dependent kinase 5 (Homo sapiens) + Cyclin-dependent kinase 5 activator 1 (Homo …. AID 488839, 2010. Recombinant CDK5/p35, ADP-Glo luminescence, 60 min. 330,000 compounds, 0.01% hits. inhibition, % at 10 µM;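 active = highest replicate inhibition of at least 50% and at least 75% of replicates reaching 50%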;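 note: plate controls were DMSO neutral control for no effect and GW8510 at 10 µM for full effect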
CAL PDZ FP-2 – CAL PDZ peptide-binding inhibitors, primary screen, biochemical, fluorescence polarization, Cer-tagged CAL PDZ, HTS | AID 504414, 2011 | 330,000 compounds, 0.02% hits | purified CAL PDZ, TMR-peptide fluorescence polarization, 1 h | Golgi-associated PDZ and coiled-coil motif-containing protein (Homo sapiens), Q9HD26 | inhibition, % at 20 µM;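 active = highest replicate inhibition of at least 40%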;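 note: plate controls were DMSO neutral control wells for no effect and unlabeled competitor peptide control wells for full effect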
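Material: tagged CAL PDZ domain; buffer or medium: 25 mM sodium phosphate pH 7.4, 150 mM NaCl, TCEP, IgG, Thesit; compound dosing: single point, 20 µM; schedule: 1 h incubation at room temperature before polarization reading; measured by: FP readout, S and P plane fluorescence; read-out basis: percent inhibition from loss of millipolarization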
ADP-Glo artifact – ADP-Glo luciferase interference without Dyrk1A, dose response, artefact control for Dyrk1A inhibitor project, biochemical, luminescence, cherry-pick, set 02. shares compounds with DYRK1A inh. ADP-Glo luciferase artifact assay, no Dyrk1A. AC50, µM (doses to about 12 µM), for inactives: at the highest dose activity change, negative = inhibition. 1,300 tested, under 10 active. AID 588348, 2011;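 active = fitted half-maximal dose AC50 no more than ten times the top valid tested dose, with luminescence dropping as dose rises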
An asterisk follows results filed as active; ? = inconclusive; / = no result given.

SMILES	DYRK1A inh	dFosB activator	Rtt109 Vps75	CAL PDZ FP-1	CDK5 p35 inh	CAL PDZ FP-2	ADP-Glo artifact
O=c1oc2ccccc2c(NCCO)c1[N+](=O)[O-]	5.6	-0.8	0.3	/	0.2	-1.8	/
Nc1c(N(CCC2=CCCCC2)C(=O)c2ccco2)c(=O)[nH]c(=O)n1Cc1ccccc1	13.4	10.8	3.8	-1.8	0.3	-3.1	/
CC(=O)Nc1ccc(SCc2ncc(-c3ccccc3)o2)cc1	64.2*	-12.6	-7.4	0.3	2.7	-1.7	6.1%
CC(=NCc1cccnc1)C1=C(O)c2ccccc2C1=O	51.2*	-13.0	-2.9	-5.8	3.8	/	8.7%
CC(=O)Nc1ccc(NC(=O)c2ccco2)cc1	-12.4	-7.2	-4.4	-5.0	-0.5	-0.6	/
CCc1ncc(/C=C2\C(=O)Nc3ccccc32)[nH]1	56.6*	-2.9	1.9	/	11.2	0.3	6.5%
Cc1noc(NS(=O)(=O)c2ccc(NC(=O)c3oc4ccc(Cl)cc4c3C)cc2)c1C	64.3*	11.8	26.9	-8.3	-2.2	-3.1	10.2%
O=C(NCc1ccco1)c1sc2ccccc2c1Cl	55.6*	-15.9	7.8	-4.7	0.7	/	10.3%
COc1ccc2cc3cc(C(=O)NCC4CCCO4)oc3nc2c1 (stereo not given)	54.4*	-22.8	-59.9	0.9	2.4	0.1	9.9%
COc1ccc(-n2ccc(-c3nn(-c4cccc(C(F)(F)F)c4)ccc3=O)n2)cc1	50.6*	-1.3	2.5	-7.5	0.1	/	6.2%
COc1ccc2c(c1)CCc1cn3nc(C)cc3nc1-2	80.7*	-8.6	-0.3	4.3	6.0	-1.0	9.8%
O=C(O)COc1ccc(/C=C/c2ccc3cccc([N+](=O)[O-])c3n2)cc1	65.6*	-7.1	13.6	-4.7	-3.6	-0.4	9.5%
COc1ccc(C2(C)NC(=O)N(CC(=O)N(c3ccccc3)C3CCS(=O)(=O)C3)C2=O)cc1 (stereo not given)	-5.4	-4.1	-2.4	/	1.2	0.7	/
CC1(NC(=O)NCc2ccccc2)CCS(=O)(=O)C1 (stereo not given)	0.4	8.8	-3.1	0.0	-0.2	-1.9	/
O=C(CN1CCN(c2ccccc2F)CC1)NC(=O)NC1CCCCC1	0.1	-6.4	1.1	/	0.6	-0.4	/
O=C(CN1CCCCC1)Nc1ccc(NC(=O)c2ccccc2Cl)cc1Cl	-4.8	-2.8	47.3	-1.5	1.7	-2.0	/
O=C(O)C1CC=CCC1C(=O)NCc1ccc(Cl)c(Cl)c1 (stereo not given)	-4.3	3.5	6.0	/	-2.4	-0.8	/
CS(=O)(=O)c1ccc2c(c1)sc1nc(=O)c(/C=C3/C=CC(=O)C(O)=C3)c(N)n12	55.0*	-16.4	7.1	8.3	0.0	-2.5	9.9%
CC(=O)Nc1nc(-c2ccc3c(c2)OCO3)cs1	57.5*	-2.9	1.6	-0.7	1.0	-1.6	10.3%
O=c1c(O)c(-c2ccc(O)cc2)oc2cc(O)cc(O)c12	59.0*	6.4	13.8	-1.0	2.2	-0.5	7.2%
C/C(=N\NC(N)=O)c1ccccc1	7.5	-8.2	-2.3	-2.1	0.8	-2.7	/
Cn1nnnc1Sc1ncnc2scc(-c3ccc[nH]3)c12	52.1*	-0.2	8.1	0.7	-1.1	0.4	8.2%
O=C(CSc1nnnn1-c1ccc(O)cc1)Nc1ccc(N2CCOCC2)c(Cl)c1	51.0*	-8.0	5.4	5.1	0.3	-0.5	7.7%
CCOC(=O)c1cnc2ccc(C)cc2c1Nc1ccc(N2CCOCC2)cc1	60.8*	-3.6	15.0	2.8	6.3	-0.8	8.3%
Nc1cc2c(cc1[N+](=O)[O-])-c1ccccc1C2=NO	79.8*	?	7.5	15.7	25.1	1.2	7.1%
SMILES	DYRK1A inh	dFosB activator	Rtt109 Vps75	CAL PDZ FP-1	CDK5 p35 inh	CAL PDZ FP-2	ADP-Glo artifact
COC(=O)CSc1ncnc2c1sc1nc3c(cc12)COC(C)(C)C3	5.8	-22.7	-1.0	-1.5	-2.9	-2.3	/
COc1cc(/C=N/NC(=O)c2cc(-c3ccccc3)nc3ccccc23)ccc1O	1.6	-8.7	-11.4	-4.9	-4.6	1.3	/
C/C(=N\Nc1ccc(S(N)(=O)=O)cc1[N+](=O)[O-])c1cccnc1	-1.4	5.1	-6.8	-1.2	-0.7	-1.5	/
COCCNC(=O)c1cc2cc3ccc(OC)cc3nc2o1	58.2*	-18.9	6.3	3.1	-0.3	0.4	9.5%
COc1ccc(OC)c(N=c2oc3cc(O)ccc3cc2C(N)=O)c1	81.0*	-0.9	/	-1.5	0.0	-0.4	5.6%
COc1cccc(-c2noc(N)c2C#N)c1	63.4*	-6.7	6.2	/	4.3	-0.5	7.2%
O=C1c2ccccc2C(=O)c2[nH]c(=O)[nH]c21	18.7	-6.7	-13.0	6.4	8.3	1.2	/
CCOC(=O)N1CCC(=NNc2nc3ccccc3s2)CC1	-0.9	-10.6	7.1	1.6	2.3	1.0	/
O=C(NCC(=O)N1CC=C(c2ccccc2)CC1)c1ccc(F)cc1	6.9	6.0	-5.4	/	-0.1	0.0	/
c1nc2sc3c(c2c2nnnn12)CCCC3	50.3*	-1.5	-4.3	0.5	1.6	-1.2	8.2%
COc1cc2ccccc2cc1C(=O)N1CCN(c2ccccc2O)CC1	/	-8.1	3.2	/	0.3	-0.5	/
O=C(COC(=O)c1ccco1)Nc1ccc(N2CCOCC2)cc1	13.7	-7.2	11.1	-1.6	1.6	-2.2	/
COc1ccc(C(CCNCc2ccc(F)cc2)c2ccc(F)cc2)cc1 (stereo not given)	1.0	-4.9	1.4	4.2	1.2	-1.8	/
CN1C(=O)CCC1(O)c1ccccc1 (stereo not given)	-1.4	0.9	/	1.2	1.4	-1.3	/
Nc1nc(N)nc(-c2ccc(Cl)cc2)n1	62.5*	2.4	5.5	-0.3	0.8	-2.6	7.0%
Cc1ccccc1NC(=O)CSc1[nH]c(=O)cc(C)c1C#N	57.8*	-0.5	1.0	/	-1.5	-0.4	7.6%
CN(C)S(=O)(=O)c1ccc(NC(=O)c2cc3ccccc3o2)cc1	75.5*	-17.2	33.4	/	-1.2	-3.4	8.0%
